Measured values as given in ChEMBL document CHEMBL4251655 (Eur J Med Chem, 2018).

Columns and labels:
[1] = target: Tyrosine-protein kinase ABL1 (Homo sapiens) (UniProt P00519); assay: Inhibition of recombinant human His-tagged ABL1 expressed in baculovirus expression system at 1 uM relative to control
Method in brief: (§1)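 Forty-kinase selectivity panel; each compound tested at a single 1 µM concentration in the presence of 1 mM ATP; result given as percent inhibition.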

[2] = target: T1, Serine/threonine-protein kinase Chk1 (Homo sapiens) (UniProt O14757); assay: Inhibition of recombinant full length human His-tagged CHEK1 expressed in baculovirus expression system at 1 uM relative to control; method in brief: as §1
T1 sequence (whole entry): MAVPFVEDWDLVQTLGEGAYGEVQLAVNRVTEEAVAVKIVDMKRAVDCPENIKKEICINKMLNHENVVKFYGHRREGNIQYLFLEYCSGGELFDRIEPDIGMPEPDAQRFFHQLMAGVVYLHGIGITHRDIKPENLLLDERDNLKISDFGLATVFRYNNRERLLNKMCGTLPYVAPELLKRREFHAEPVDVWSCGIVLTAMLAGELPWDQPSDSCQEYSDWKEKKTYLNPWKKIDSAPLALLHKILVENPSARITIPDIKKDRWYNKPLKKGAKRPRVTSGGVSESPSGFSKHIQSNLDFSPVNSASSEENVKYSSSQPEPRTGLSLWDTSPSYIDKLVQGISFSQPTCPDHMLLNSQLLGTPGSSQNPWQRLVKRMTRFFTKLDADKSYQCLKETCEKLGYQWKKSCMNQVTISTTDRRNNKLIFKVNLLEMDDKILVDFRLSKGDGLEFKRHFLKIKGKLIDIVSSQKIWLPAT

[3] = target: Casein kinase I isoform alpha (Homo sapiens) (UniProt P48729); assay: Inhibition of recombinant full length human GST-tagged CSNK1A1 expressed in baculovirus expression system at 1 uM relative to control; method in brief: as §1
[4] = target: Casein kinase II subunit alpha' (Homo sapiens) (UniProt P19784); assay: Inhibition of recombinant full length human GST-tagged CSNK2A2 expressed in baculovirus expression system at 1 uM relative to control; method in brief: as §1
[5] = target: Ephrin type-A receptor 2 (Homo sapiens) (UniProt P29317); assay: Inhibition of recombinant human GST-tagged EPHA2 cytoplasmic domain expressed in baculovirus expression system at 1 uM relative to control; method in brief: as §1
[6] = target: Glycogen synthase kinase-3 beta (Homo sapiens) (UniProt P49841); assay: Inhibition of recombinant human full length His-tagged GSK3beta expressed in baculovirus expression system at 1 uM relative to control; method in brief: as §1
[7] = target: Tyrosine-protein kinase Lck (Homo sapiens) (UniProt P06239); assay: Inhibition of recombinant human full length His-tagged LCK expressed in baculovirus expression system at 1 uM relative to control; method in brief: as §1
[8] = target: Hepatocyte growth factor receptor (Homo sapiens) (UniProt P08581); assay: Inhibition of recombinant human His-tagged c-Met cytoplasmic domain expressed in baculovirus expression system at 1 uM relative to control; method in brief: as §1
[9] = target: Myosin light chain kinase 2, skeletal/cardiac muscle (Homo sapiens) (UniProt Q9H1R3); assay: Inhibition of recombinant human full length GST-tagged MYLK2 expressed in baculovirus expression system at 1 uM relative to control; method in brief: as §1
[10] = target: cAMP-dependent protein kinase catalytic subunit alpha (Homo sapiens) (UniProt P17612); assay: Inhibition of recombinant human His-tagged PRKACA expressed in Escherichia coli at 1 uM relative to control; method in brief: as §1
[11] = target: T2, Serine/threonine-protein kinase 3 (Homo sapiens) (UniProt Q13188); assay: Inhibition of recombinant human full length GST-tagged STK3 expressed in baculovirus expression system at 1 uM relative to control; method in brief: as §1
T2 sequence (whole entry): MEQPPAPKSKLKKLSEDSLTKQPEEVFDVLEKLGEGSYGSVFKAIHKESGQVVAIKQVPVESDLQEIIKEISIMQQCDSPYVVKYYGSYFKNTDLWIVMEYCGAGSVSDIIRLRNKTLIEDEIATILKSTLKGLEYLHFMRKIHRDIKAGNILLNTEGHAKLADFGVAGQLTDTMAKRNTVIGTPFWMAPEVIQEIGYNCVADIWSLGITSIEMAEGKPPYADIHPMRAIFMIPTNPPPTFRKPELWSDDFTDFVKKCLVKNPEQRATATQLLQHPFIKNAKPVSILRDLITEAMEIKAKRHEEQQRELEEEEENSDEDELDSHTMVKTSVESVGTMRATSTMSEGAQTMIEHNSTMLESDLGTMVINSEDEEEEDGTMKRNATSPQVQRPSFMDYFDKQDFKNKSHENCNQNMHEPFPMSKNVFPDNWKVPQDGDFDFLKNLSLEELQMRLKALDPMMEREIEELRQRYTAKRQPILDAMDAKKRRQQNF

[12] = target: Serine/threonine-protein kinase PAK 4 (Homo sapiens) (UniProt O96013); assay: Inhibition of recombinant human GST-tagged PAK4 expressed in baculovirus expression system at 1 uM relative to control; method in brief: as §1
[13] = target: T3, 3-phosphoinositide-dependent protein kinase 1 (Homo sapiens) (UniProt O15530); assay: Inhibition of recombinant human full length His-tagged PDPK1 expressed in baculovirus expression system at 1 uM relative to control; method in brief: as §1
T3 sequence (whole entry): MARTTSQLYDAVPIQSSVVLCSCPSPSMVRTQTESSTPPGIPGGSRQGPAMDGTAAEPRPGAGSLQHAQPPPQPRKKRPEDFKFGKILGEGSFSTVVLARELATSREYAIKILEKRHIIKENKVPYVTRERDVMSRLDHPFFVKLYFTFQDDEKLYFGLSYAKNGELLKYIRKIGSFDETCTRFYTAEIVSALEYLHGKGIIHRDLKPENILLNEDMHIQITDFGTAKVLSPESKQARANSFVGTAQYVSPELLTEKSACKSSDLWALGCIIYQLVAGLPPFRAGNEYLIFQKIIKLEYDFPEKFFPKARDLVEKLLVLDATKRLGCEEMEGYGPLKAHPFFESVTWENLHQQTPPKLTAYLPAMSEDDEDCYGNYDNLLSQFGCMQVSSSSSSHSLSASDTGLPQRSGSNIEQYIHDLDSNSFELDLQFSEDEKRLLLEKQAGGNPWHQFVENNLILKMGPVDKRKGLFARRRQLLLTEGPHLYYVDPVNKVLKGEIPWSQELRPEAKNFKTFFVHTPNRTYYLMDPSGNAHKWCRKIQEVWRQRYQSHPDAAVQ

Chain of Casein kinase I isoform alpha (Homo sapiens) (P48729 2-337 limits assumed): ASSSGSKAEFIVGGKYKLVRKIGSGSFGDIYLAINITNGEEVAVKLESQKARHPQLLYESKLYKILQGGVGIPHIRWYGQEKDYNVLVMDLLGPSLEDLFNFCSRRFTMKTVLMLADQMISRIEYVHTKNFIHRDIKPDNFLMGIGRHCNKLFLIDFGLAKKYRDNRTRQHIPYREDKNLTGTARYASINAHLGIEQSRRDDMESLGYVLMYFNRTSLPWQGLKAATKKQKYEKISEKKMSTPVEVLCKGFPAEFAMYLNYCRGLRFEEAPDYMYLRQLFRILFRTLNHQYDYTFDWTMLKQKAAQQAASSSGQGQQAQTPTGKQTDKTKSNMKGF
Chain of Ephrin type-A receptor 2 (Homo sapiens) (P29317 whole entry, the tested form may be a part): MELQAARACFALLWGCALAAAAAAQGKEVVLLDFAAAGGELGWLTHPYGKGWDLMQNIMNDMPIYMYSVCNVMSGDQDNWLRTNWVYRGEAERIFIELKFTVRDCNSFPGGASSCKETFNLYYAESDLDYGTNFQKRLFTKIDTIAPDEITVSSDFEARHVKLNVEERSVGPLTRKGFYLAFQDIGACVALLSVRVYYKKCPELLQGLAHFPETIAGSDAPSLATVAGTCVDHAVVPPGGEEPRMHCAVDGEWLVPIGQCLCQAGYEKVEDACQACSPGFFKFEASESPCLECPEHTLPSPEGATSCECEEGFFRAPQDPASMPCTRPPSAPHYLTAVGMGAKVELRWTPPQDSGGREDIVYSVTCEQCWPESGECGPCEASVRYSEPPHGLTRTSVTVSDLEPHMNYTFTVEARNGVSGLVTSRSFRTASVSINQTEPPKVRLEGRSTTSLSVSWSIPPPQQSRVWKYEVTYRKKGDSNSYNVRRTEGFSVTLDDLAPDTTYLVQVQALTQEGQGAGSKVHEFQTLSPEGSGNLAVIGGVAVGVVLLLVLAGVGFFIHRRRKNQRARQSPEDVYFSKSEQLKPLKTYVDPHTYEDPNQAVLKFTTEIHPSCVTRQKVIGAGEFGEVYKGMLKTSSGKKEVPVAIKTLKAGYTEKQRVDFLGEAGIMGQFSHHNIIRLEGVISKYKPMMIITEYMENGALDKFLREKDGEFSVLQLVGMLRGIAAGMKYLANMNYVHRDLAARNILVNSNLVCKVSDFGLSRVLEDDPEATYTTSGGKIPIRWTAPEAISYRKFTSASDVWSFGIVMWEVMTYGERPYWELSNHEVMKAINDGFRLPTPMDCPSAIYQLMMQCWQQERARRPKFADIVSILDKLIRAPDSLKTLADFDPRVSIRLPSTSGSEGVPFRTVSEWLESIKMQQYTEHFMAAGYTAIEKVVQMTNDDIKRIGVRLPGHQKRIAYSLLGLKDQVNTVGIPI
Chain of Glycogen synthase kinase-3 beta (Homo sapiens) (P49841 whole entry, looked up): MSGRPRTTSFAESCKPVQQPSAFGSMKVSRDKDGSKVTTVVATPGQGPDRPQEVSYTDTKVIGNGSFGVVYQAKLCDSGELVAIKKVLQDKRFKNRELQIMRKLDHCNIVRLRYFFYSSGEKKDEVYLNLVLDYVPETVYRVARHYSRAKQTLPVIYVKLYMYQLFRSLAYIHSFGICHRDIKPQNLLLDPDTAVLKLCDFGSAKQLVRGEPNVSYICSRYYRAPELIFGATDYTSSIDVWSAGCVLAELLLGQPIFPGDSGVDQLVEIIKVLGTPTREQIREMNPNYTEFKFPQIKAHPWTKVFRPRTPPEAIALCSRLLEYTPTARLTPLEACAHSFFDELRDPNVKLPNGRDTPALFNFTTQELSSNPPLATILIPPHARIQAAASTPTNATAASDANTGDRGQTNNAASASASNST
Chain of Casein kinase II subunit alpha' (Homo sapiens) (P19784 whole entry, looked up, the tested form may be a part): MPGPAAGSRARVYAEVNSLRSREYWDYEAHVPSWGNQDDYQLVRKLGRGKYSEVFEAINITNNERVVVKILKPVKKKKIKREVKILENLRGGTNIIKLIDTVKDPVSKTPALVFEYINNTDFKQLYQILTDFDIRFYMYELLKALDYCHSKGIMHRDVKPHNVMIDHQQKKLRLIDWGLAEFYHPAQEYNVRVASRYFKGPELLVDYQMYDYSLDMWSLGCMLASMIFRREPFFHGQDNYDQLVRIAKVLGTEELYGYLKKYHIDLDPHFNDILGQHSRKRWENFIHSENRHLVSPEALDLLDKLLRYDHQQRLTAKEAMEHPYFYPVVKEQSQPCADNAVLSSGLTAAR
Chain of Serine/threonine-protein kinase PAK 4 (Homo sapiens) (O96013 whole entry, looked up): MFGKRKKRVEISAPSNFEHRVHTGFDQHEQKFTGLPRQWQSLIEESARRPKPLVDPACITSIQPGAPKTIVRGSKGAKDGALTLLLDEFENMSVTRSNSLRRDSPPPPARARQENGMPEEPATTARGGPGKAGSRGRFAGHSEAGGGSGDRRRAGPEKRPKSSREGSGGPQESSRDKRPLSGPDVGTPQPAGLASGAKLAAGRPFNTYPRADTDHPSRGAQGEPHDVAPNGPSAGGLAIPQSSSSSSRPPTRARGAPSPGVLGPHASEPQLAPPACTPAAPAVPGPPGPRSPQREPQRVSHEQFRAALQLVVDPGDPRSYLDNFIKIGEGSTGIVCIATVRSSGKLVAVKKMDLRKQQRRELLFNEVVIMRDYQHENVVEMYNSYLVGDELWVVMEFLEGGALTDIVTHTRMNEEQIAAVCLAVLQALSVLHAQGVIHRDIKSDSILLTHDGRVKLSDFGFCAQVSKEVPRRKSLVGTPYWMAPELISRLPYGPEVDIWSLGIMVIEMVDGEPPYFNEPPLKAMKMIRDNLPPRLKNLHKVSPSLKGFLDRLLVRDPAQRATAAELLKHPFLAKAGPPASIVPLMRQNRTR
Chain of Hepatocyte growth factor receptor (Homo sapiens) (P08581 whole entry, the tested form may be a part): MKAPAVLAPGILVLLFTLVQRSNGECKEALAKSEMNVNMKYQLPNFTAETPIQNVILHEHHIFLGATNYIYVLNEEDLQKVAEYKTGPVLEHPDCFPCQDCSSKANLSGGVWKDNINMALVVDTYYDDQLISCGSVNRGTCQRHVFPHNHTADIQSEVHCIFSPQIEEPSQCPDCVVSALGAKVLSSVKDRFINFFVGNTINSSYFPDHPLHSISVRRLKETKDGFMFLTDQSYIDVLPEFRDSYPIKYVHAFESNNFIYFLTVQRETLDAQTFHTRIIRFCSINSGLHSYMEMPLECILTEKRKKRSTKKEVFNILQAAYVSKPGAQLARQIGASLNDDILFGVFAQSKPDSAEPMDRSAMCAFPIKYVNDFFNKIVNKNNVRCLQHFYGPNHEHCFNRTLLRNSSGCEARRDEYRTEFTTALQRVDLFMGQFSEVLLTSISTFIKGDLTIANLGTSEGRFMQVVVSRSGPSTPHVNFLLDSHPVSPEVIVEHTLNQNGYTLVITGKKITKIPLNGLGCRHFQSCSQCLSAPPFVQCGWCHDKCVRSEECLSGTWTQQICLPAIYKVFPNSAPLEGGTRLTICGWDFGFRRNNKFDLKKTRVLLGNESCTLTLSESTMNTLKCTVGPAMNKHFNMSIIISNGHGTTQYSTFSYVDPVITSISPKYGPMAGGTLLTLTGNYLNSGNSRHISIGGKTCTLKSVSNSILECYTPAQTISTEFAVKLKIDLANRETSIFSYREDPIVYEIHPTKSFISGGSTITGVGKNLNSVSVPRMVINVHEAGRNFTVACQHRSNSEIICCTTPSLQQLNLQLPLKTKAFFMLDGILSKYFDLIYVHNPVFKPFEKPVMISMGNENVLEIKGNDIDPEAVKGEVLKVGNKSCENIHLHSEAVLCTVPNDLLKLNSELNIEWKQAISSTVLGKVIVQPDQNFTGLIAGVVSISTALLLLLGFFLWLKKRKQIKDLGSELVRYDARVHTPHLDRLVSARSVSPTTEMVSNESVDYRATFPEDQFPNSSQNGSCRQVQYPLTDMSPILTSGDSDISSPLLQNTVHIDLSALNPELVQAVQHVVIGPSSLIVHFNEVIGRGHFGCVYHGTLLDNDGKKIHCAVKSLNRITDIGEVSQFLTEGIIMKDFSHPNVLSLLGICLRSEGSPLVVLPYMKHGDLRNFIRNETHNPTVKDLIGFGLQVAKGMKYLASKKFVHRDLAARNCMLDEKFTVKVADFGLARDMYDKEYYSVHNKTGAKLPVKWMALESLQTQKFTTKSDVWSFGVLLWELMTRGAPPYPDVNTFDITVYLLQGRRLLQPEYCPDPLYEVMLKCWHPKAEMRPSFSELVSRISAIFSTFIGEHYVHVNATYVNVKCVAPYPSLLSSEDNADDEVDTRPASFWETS
Chain of Myosin light chain kinase 2, skeletal/cardiac muscle (Homo sapiens) (Q9H1R3 whole entry): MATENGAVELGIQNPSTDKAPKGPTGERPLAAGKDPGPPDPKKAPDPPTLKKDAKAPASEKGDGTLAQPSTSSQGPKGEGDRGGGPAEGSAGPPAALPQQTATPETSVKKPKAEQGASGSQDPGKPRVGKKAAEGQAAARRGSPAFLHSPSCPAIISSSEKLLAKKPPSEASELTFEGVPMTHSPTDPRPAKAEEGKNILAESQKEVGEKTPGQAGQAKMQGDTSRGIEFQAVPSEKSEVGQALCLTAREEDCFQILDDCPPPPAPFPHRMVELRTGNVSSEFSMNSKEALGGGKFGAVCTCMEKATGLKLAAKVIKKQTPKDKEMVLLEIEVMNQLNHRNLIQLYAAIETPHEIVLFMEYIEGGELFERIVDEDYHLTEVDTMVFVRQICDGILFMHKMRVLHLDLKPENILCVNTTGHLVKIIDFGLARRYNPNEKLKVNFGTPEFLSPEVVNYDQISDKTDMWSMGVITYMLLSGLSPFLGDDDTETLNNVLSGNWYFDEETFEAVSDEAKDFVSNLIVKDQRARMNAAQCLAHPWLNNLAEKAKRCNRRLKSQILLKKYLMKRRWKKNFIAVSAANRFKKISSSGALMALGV

inhibition [1]	inhibition [2]	inhibition [3]	inhibition [4]	inhibition [5]	inhibition [6]	inhibition [7]	inhibition [8]	inhibition [9]	inhibition [10]	inhibition [11]	inhibition [12]	inhibition [13]	SMILES
4%	8%	0%	6%	-1%	6%	11%	-6%	7%	1%	13%	10%	-2%	COc1cc(C)c(S(N)(=O)=O)cc1C(=O)Nc1cccc(-c2nncn2C(C)C)n1
-6%	2%	-1%	3%	0%	3%	-6%	-6%	3%	3%	10%	-1%	11%	COc1cc(C)c(S(C)(=O)=O)cc1C(=O)Nc1cccc(-c2nncn2C(C)C)n1
16%	17%	15%	1%	1%	7%	4%	11%	0%	-1%	40%	9%	10%	COc1cc(C)c(C(N)=O)cc1C(=O)Nc1cccc(-c2nncn2C(C)C)n1

Further lines, the molecule ahead of its results:

SMILES	inhibition [1]	inhibition [2]	inhibition [3]	inhibition [4]	inhibition [5]	inhibition [6]	inhibition [7]	inhibition [8]	inhibition [9]	inhibition [10]	inhibition [11]	inhibition [12]	inhibition [13]
COc1ccc(S(N)(=O)=O)cc1C(=O)Nc1cccc(-c2nncn2C(C)C)n1	-3%	-4%	0%	-1%	0%	0%	8%	7%	1%	–	-1%	8%	-6%
COc1ccc(S(C)(=O)=O)cc1C(=O)Nc1cccc(-c2nncn2C(C)C)n1	-4%	1%	-3%	5%	0%	-1%	4%	7%	0%	-5%	-1%	6%	-2%
COc1ccc(C(N)=O)cc1C(=O)Nc1cccc(-c2nncn2C(C)C)n1	16%	34%	6%	0%	-1%	0%	13%	5%	7%	-1%	0%	20%	7%
